Data set [1] relates to Mycobacterium tuberculosis. Description: Antitubercular activity against Mycobacterium tuberculosis H37Rv by agar dilution assay. The format is functional. Put shortly: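 Compounds 2-fold serially diluted into 7H10 agar tubes. H37Rv inoculum taken from fresh Lowenstein-Jensen slants, adjusted to 1 mg/mL wet weight in 0.05% Tween 80 saline, then diluted 10^-2 (about 10⁷ cfu/mL) and spotted onto the agar. Incubated at 37 °C; final read at 30 days. MIC is the lowest concentration giving complete growth inhibition per spot. Ofloxacin was the standard.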
(In agar dilution the substance is mixed into plates at graded concentrations.)

The subject of data set [2] is Mycobacterium tuberculosis. Nature of the data set: Antitubercular activity against Mycobacterium tuberculosis H37Rv at 50 ug/mL by agar dilution assay. Type of data set: functional, organism-based.
For data set [3], the system named is J774.A1. Description: Cytotoxicity against mouse […] cells at 50 ug/mL. Type of data set: cell-based.
The subject of data set [4] is J774.A1. Nature of the data set: Cytotoxicity against mouse […] cells at 25 ug/mL. The format is cell-based.
Data set [5] deals with Vero. Description: Cytotoxicity against Vero cells at 100 ug/mL after 72 hrs by MTT assay. The format is cell-based. The settings on record: chlorocebus sabaeus. An outline of the steps: (§1)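 VERO cells (from ATCC, maintained in-house) were seeded and grown at 37 °C in 5% CO₂/95% air. They were then exposed to the compound at 25, 50 and 100 µg/mL for 72 h.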
(Tetrazolium assays rely on reduction of a dye to a coloured formazan, in cell work by metabolically active cells.)

Data set [6] has as its system J774.A1. Description: Cytotoxicity against mouse […] cells at 12.5 ug/mL. The format is cell-based.
Data set [7] has as its system Vero. Description: Cytotoxicity against Vero cells at 25 ug/mL after 72 hrs by MTT assay. Type of data set: cell-based. To be noted: chlorocebus sabaeus. An outline of the steps: as §1

In general, MIC refers to the lowest concentration found to suppress growth.

Values after ≈ are worked out from the molar mass of the structure shown. Active and inactive are the calls of the source. The calls are words filed in the database; no cut-off is given here.

Regarding `CC(C)O[C@@H]1C=C([C@H](O)c2ccccc2[N+](=O)[O-])[C@H](O)[C@@H](COC(=O)C(C)(C)C)O1`, the MIC in data set [1] amounted to 25 µg/mL (≈ 59 µM).
Turning to `CC(C)O[C@@H]1C=C([C@H](O)c2ccc(F)cc2)C(=O)[C@@H](COC(=O)C(C)(C)C)O1`, the outcome in data set [2] was inactive.
The compound `CC(C)O[C@@H]1C=C([C@H](O)c2cccc([N+](=O)[O-])c2)[C@H](O)[C@@H](COC(=O)C(C)(C)C)O1` showed an MIC in data set [1] of 25 µg/mL (≈ 59 µM).
On the same count and under the same terms, the value for `CC(C)O[C@@H]1C=C([C@H](O)c2ccc(C(F)(F)F)cc2)C(=O)[C@@H](COC(=O)c2ccc([N+](=O)[O-])cc2)O1` was 25 µg/mL (≈ 49.1 µM); that for `CCCCCCCCC[C@@H](O)C1=C[C@@H](OC(C)C)O[C@H](COC(=O)c2ccc([N+](=O)[O-])cc2)[C@H]1O` was 25 µg/mL (≈ 50.6 µM).
In the case of `CC(C)O[C@@H]1C=C([C@H](O)c2ccc(C#N)cc2)C(=O)[C@@H](COC(=O)C(C)(C)C)O1`, the Activity result in data set [3], in data set [4], in data set [5] and in data set [6] was “Non-toxic” each time. In data set [1], this compound showed a minimum inhibitory concentration (MIC) of 3.12 µg/mL (≈ 7.77 µM).
Consider `CC(C)O[C@@H]1C=C([C@H](O)c2ccc([N+](=O)[O-])cc2)C(=O)[C@@H](COC(=O)c2ccc([N+](=O)[O-])cc2)O1`, for which 25 µg/mL (≈ 51.4 µM) was the least that counted as inhibitory in data set [1] (MIC).
For the compound `CC(C)O[C@@H]1C=C([C@H](O)c2ccc(C#N)cc2)[C@H](O)[C@@H](COC(=O)C(C)(C)C)O1`, the result in data set [2] was inactive.
In data set [1], `CC(C)O[C@@H]1C=C([C@H](O)c2ccc(F)cc2)C(=O)[C@@H](COC(=O)c2ccc([N+](=O)[O-])cc2)O1` returned a minimal inhibitory concentration (MIC) of 25 µg/mL (≈ 54.4 µM).
With `CC(C)O[C@@H]1C=C([C@H](O)c2ccc([N+](=O)[O-])cc2)[C@H](O)[C@@H](COC(=O)C(C)(C)C)O1`, in data set [2], the result was inactive.
`CCCCCCCCC[C@@H](O)C1=C[C@@H](OC(C)C)O[C@H](COC(=O)c2ccc([N+](=O)[O-])cc2)C1=O`: in data set [1], the MIC is 25 µg/mL (≈ 50.9 µM).
As for `CC(C)O[C@@H]1C=C([C@H](O)c2ccc([N+](=O)[O-])cc2)[C@H](O)[C@@H](COC(=O)c2ccc([N+](=O)[O-])cc2)O1`, the MIC in data set [1] was determined as 25 µg/mL (≈ 51.2 µM).
On the same count and under the same terms, the value for `CC(C)O[C@@H]1C=C([C@H](O)c2ccc(F)cc2)[C@H](O)[C@@H](COC(=O)C(C)(C)C)O1` was 25 µg/mL (≈ 63.1 µM); that for `CC(C)O[C@@H]1C=C([C@H](O)c2ccc([N+](=O)[O-])cc2)C(=O)[C@@H](COC(=O)C(C)(C)C)O1` was 50 µg/mL (≈ 119 µM); that for `CC(C)O[C@@H]1C=C([C@H](O)c2ccc(C(F)(F)F)cc2)[C@H](O)[C@@H](COC(=O)C(C)(C)C)O1` was 25 µg/mL (≈ 56 µM).
In data set [1], `CC(C)O[C@@H]1C=C([C@H](O)c2ccc(C#N)cc2)C(=O)[C@@H](COC(=O)c2ccc([N+](=O)[O-])cc2)O1` showed an MIC of 25 µg/mL (≈ 53.6 µM).
Same read-out and setting: in the case of `CC(C)O[C@@H]1C=C([C@H](O)c2ccc(C(F)(F)F)cc2)[C@H](O)[C@@H](COC(=O)c2ccc([N+](=O)[O-])cc2)O1` it was 25 µg/mL (≈ 48.9 µM); in that of `CC(C)O[C@@H]1C=C([C@H](O)c2cccc([N+](=O)[O-])c2)C(=O)[C@@H](COC(=O)C(C)(C)C)O1`, 50 µg/mL (≈ 119 µM).
For the compound `CCCCCCCCC[C@@H](O)C1=C[C@@H](OC(C)C)O[C@H](COC(=O)C(C)(C)C)C1=O`, the Activity entry in data set [3] is “Non-toxic”; in data set [4], “Non-toxic”; in data set [6], “Non-toxic”; in data set [7] it was “Toxic”. Inhibition of growth in data set [1] (MIC) required 6.25 µg/mL (≈ 14.7 µM).
In data set [1], `CC(=O)OC[C@H]1O[C@H](OC(C)C)C=C([C@H](O)c2ccc([N+](=O)[O-])cc2)[C@@H]1O` registered a minimal inhibitory concentration (MIC) of 25 µg/mL (≈ 65.6 µM).
`CCCCCCCCC[C@@H](O)C1=C[C@@H](OC(C)C)O[C@H](COC(=O)C(C)(C)C)[C@H]1O`: the Activity entry in data set [3] is on record as “Non-toxic”; in data set [4] it was “Non-toxic”; in data set [6] it was “Non-toxic”; in data set [7] it was “Toxic”. In addition, in data set [1], the minimal inhibitory concentration (MIC) was 1.56 µg/mL (≈ 3.64 µM).
`CC(C)O[C@@H]1C=C([C@H](O)c2ccccc2[N+](=O)[O-])C(=O)[C@@H](COC(=O)C(C)(C)C)O1` displayed an MIC in data set [1] of 50 µg/mL (≈ 119 µM).
Still for that read-out and setting: the value for `CCC[C@@H](O)C1=C[C@@H](OC(C)C)O[C@H](COC(=O)C(C)(C)C)C1=O` was 25 µg/mL (≈ 73 µM).
For the compound `CC(=O)OC[C@H]1O[C@H](OC(C)C)C=C([C@H](O)c2ccc([N+](=O)[O-])cc2)C1=O`, the Activity entry was “Non-toxic” in data set [3], “Non-toxic” in data set [4], “Non-toxic” in data set [6] and “Toxic” in data set [7]. Besides, in data set [1], the MIC is 1.56 µg/mL (≈ 4.11 µM).
Take `CC(C)O[C@@H]1C=C([C@H](O)c2ccc(C(F)(F)F)cc2)C(=O)[C@@H](COC(=O)C(C)(C)C)O1`: the MIC in data set [1] stood at 50 µg/mL (≈ 112 µM).
Compound `CCC[C@@H](O)C1=C[C@@H](OC(C)C)O[C@H](COC(=O)c2ccc([N+](=O)[O-])cc2)C1=O` had an MIC in data set [1] of 25 µg/mL (≈ 61.4 µM).
